# Results reported in ChEMBL document CHEMBL5104177, “Discovery and Crystallographic Studies of Trisubstituted Piperazine Derivatives as Non-Covalent SARS-CoV-2 Main Protease Inhibitors with High Target Specificity and Low Toxicity” (J Med Chem, 2022).
# Legend:
# [1] = Inhibition of SARS-CoV-1 main protease; design: species or system Severe acute respiratory syndrome-related coronavirus
# Procedure, shortened: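 SARS-CoV-1 Mpro inhibition tested in addition to SARS-CoV-2 Mpro. Values are mean ± SD of three independent experiments.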
# SARS-CoV-2 [2] = assay: Antiviral activity against SARS-CoV-2 infected in Vero E6 cells assessed as inhibition of viral replication incubated for 25 to 26 hrs by EliSpot reader based analysis; format: functional, organism-based; settings: Severe acute respiratory syndrome coronavirus 2, Vero C1008
# Procedure, shortened: (§1)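 Antiviral assay in SARS-CoV-2-infected Vero E6 cells, with remdesivir and GC-376 as positive controls, n = 3 biological replicates, SD reported. The potency index is EC50(remdesivir)/EC50(test compound), both measured in this assay.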
# [3] = Cytotoxicity against African green monkey Vero E6 cells assessed as reduction in cell viability incubated for 26 hrs by celltiter 96 aqueous non-radioactive cell proliferation assay; format: toxicity, cell-based, Vero C1008; settings: chlorocebus sabaeus
# Procedure, shortened: (§2)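 Cytotoxicity measured in Vero E6 cells run in parallel with the antiviral assay, n = 3 biological replicates, SD reported.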
# [4] = target: Replicase polyprotein 1ab (Severe acute respiratory syndrome coronavirus 2, UniProt P0DTD1); assay: Inhibition of SARS-CoV-2 main protease using MCA-AVLQSGFR-Lys(Dnp)-Lys-NH2 as fluorescent substrate preincubated for 10 mins followed by substrate addition and measured every 10 sec for 10 mins by FRET assay
# Caspase-3 = target: T1, Caspase-3 (Homo sapiens, UniProt P42574); assay: Inhibition of human caspase-3 using Ac-Asp-Glu-Val-Asp-pNA as substrate incubated for 60 mins by FRET assay
# T1 sequence (P42574 whole entry): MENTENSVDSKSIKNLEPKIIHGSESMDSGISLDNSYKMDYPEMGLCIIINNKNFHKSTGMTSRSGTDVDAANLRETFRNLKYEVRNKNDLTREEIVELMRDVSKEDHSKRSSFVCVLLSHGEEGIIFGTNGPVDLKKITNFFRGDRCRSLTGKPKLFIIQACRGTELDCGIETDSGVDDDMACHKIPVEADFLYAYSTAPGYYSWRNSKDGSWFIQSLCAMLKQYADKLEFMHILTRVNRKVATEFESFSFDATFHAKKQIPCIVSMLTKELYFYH
# Procathepsin L = Procathepsin L (Homo sapiens, UniProt P07711); assay: Inhibition of human Cathepsin L using Z-Leu-Arg-AMC as fluorogenic substrate incubated for 60 mins by FRET assay
# Cathepsin B = Cathepsin B (Homo sapiens, UniProt P07858); assay: Inhibition of human Cathepsin B using Z-Leu-Arg-AMC as fluorogenic substrate incubated for 60 mins by FRET assay
# Cathepsin F = target: T2, Cathepsin F (Homo sapiens, UniProt Q9UBX1); assay: Inhibition of human Cathepsin F using Z-Phe-Arg-AMC as fluorogenic substrate incubated for 60 mins by FRET assay
# T2 sequence (Q9UBX1 whole entry): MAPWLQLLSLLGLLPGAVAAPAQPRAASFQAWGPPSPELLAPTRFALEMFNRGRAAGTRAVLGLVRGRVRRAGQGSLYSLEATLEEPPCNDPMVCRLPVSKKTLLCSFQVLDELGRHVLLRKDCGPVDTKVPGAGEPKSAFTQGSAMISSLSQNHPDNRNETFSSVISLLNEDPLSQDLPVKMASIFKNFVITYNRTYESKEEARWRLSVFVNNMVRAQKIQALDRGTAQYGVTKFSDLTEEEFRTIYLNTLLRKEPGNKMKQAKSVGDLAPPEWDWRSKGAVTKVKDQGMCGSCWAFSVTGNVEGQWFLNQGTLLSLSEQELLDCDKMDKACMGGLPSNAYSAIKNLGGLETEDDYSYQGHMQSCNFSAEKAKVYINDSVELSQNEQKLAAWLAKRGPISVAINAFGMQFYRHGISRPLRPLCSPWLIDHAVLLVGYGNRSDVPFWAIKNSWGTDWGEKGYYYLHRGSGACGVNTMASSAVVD
# SARS-CoV-2 [5] = assay: Potency index, ratio of remdesivir EC50 to test compound EC50 for Antiviral activity against SARS-CoV-2 infected in Vero E6 cells assessed as inhibition of viral replication incubated for 25 to 26 hrs by EliSpot reader based analysis; format: functional, Severe acute respiratory syndrome coronavirus 2; procedure, shortened: as §1
# Cathepsin K = target: T3, Cathepsin K (Homo sapiens, UniProt P43235); assay: Inhibition of human Cathepsin K using Ac-LR-AMC as fluorogenic substrate incubated for 60 mins by FRET assay
# T3 sequence (P43235 whole entry): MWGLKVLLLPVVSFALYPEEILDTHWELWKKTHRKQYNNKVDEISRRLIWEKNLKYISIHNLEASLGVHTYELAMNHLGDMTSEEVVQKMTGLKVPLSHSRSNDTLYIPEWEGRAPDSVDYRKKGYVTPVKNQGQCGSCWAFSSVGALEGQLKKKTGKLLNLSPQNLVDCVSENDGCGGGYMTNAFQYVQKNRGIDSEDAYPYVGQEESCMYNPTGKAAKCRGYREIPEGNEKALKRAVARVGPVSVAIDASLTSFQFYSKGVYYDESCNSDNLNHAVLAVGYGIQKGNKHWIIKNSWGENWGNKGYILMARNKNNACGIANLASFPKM
# [6] = Cytotoxicity against African green monkey Vero E6 cells assessed as reduction in cell viability; format: toxicity, cell-based; settings: chlorocebus sabaeus; procedure, shortened: as §2
# [7] = Cmax in Sprague-Dawley rat at 10 mg/kg, po measured upto 24 hrs by LC-MS/MS analysis; format: ADME, organism-based; design: time < 24 hrs, dose 10 mg/kg, route po; settings: in vivo
# Procedure, shortened: (§3)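 Single-dose pharmacokinetics in Sprague–Dawley rats: 2 mg/kg given i.v. or 10 mg/kg given orally, in separate arms. Plasma parameters were derived for each route. Oral bioavailability (F) was obtained from the two arms. Values are mean ± SD, n = 3.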
# [8] = Kinetic solubility of the compound at pH 7.3; format: physicochemical; settings: buffer, read-out: Kinetic_solubility
# Procedure, shortened: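 Kinetic solubility measured in phosphate buffer at pH 7.3.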
# [9] = Tmax in Sprague-Dawley rat at 2 mg/kg, iv measured upto 24 hrs by LC-MS/MS analysis; format: ADME, organism-based; settings: in vivo; procedure, shortened: as §3
# [10] = AUC (0 to t) in Sprague-Dawley rat at 2 mg/kg, iv measured upto 24 hrs by LC-MS/MS analysis; format: ADME, organism-based; design: dose 2 mg/kg, time < 24 hrs, route iv; settings: in vivo
# [11] = MRT (0 to infinity) in Sprague-Dawley rat at 10 mg/kg, po measured upto 24 hrs by LC-MS/MS analysis; format: ADME, organism-based; settings: in vivo; procedure, shortened: as §3
# [12] = C0 in Sprague-Dawley rat at 2 mg/kg, iv measured upto 24 hrs by LC-MS/MS analysis; format: ADME, organism-based; settings: in vivo; procedure, shortened: as §3
# [13] = MRT (0 to infinity) in Sprague-Dawley rat at 2 mg/kg, iv measured upto 24 hrs by LC-MS/MS analysis; format: ADME, organism-based; settings: in vivo; procedure, shortened: as §3
# [14] = AUC (0 to infinity) in Sprague-Dawley rat at 10 mg/kg, po measured upto 24 hrs by LC-MS/MS analysis; format: ADME, organism-based; design: dose 10 mg/kg, time < 24 hrs, route po; settings: in vivo; procedure, shortened: as §3
# [15] = Half life in Sprague-Dawley rat at 2 mg/kg, iv measured upto 24 hrs by LC-MS/MS analysis; format: ADME, organism-based; settings: in vivo; procedure, shortened: as §3
# [16] = Clearance in Sprague-Dawley rat at 2 mg/kg, iv measured upto 24 hrs by LC-MS/MS analysis; format: ADME, organism-based; settings: in vivo; procedure, shortened: as §3
# [17] = Microsomal stability in human liver microsomes assessed as intrinsic clearance at 1 uM preincubated for 10 mins followed by NADPH addition and measured upto 60 mins by LC-MS/MS analysis; format: ADME, Microsome; settings: time < 70 min, read-out: CLH
# [18] = Oral bioavailability in Sprague-Dawley rat at 10 mg/kg measured upto 24 hrs by LC-MS/MS analysis; format: ADME, organism-based; settings: in vivo; procedure, shortened: as §3
# [19] = AUC (0 to t) in Sprague-Dawley rat at 10 mg/kg, po measured upto 24 hrs by LC-MS/MS analysis; format: ADME, organism-based; design: dose 10 mg/kg, time < 24 hrs, route po; settings: in vivo; procedure, shortened: as §3
# [20] = Cmax in Sprague-Dawley rat at 2 mg/kg, iv measured upto 24 hrs by LC-MS/MS analysis; format: ADME, organism-based; design: dose 2 mg/kg, time < 24 hrs, route iv; settings: in vivo; procedure, shortened: as §3
# [21] = Tmax in Sprague-Dawley rat at 10 mg/kg, po measured upto 24 hrs by LC-MS/MS analysis; format: ADME, organism-based; settings: in vivo; procedure, shortened: as §3
# [22] = Half life in Sprague-Dawley rat at 10 mg/kg, po measured upto 24 hrs by LC-MS/MS analysis; format: ADME, organism-based; settings: in vivo; procedure, shortened: as §3
# [23] = AUC (0 to infinity) in Sprague-Dawley rat at 2 mg/kg, iv measured upto 24 hrs by LC-MS/MS analysis; format: ADME, organism-based; design: dose 2 mg/kg, time < 24 hrs, route iv; settings: in vivo
# Chain of Procathepsin L (P07711 whole entry): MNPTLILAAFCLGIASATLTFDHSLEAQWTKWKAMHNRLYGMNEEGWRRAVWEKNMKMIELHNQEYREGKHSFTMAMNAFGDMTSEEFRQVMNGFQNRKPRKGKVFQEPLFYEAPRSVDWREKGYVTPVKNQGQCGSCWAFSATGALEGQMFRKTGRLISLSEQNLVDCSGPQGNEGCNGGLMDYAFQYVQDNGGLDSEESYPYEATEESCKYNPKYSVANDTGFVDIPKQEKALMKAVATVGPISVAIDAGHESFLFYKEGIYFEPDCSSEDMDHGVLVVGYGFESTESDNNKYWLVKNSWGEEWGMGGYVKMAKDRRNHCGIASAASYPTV
smiles,measurement,setting,value
O=C(NCc1cccs1)[C@@H]1CN(C(=O)c2cc(=O)[nH]c(=O)[nH]2)CCN1c1ccc(Cl)c(Cl)c1 (racemic),IC50,[1],1.09 µM
same,IC50,SARS-CoV-2 [2],> 50 µM
same,CC50 at 26 h,[3],> 100 µM
same,IC50,[4],0.0004 µM
O=C(NCc1cccs1)[C@@H]1CN(C(=O)c2cc(=O)[nH]c(=O)[nH]2)CCN1Cc1ccc(Cl)cc1Cl,IC50,[1],1.29 µM
same,IC50,SARS-CoV-2 [2],> 50 µM
same,CC50 at 26 h,[3],> 100 µM
same,IC50,[4],0.00044 µM
O=C(c1cc(=O)[nH]c(=O)[nH]1)N1CCN(c2ccc(Cl)c(Cl)c2)CC1,IC50,SARS-CoV-2 [2],> 50 µM
same,CC50 at 26 h,[3],> 100 µM
O=C(NCc1ccco1)[C@@H]1CN(C(=O)c2cc(=O)[nH]c(=O)[nH]2)CCN1Cc1ccc(Cl)cc1Cl,IC50,[1],1.65 µM
same,IC50,[4],0.00048 µM
O=C(NCc1cccs1)[C@@H]1CN(C(=O)c2cncc3ccccc23)CCN1c1ccc(Cl)c(Cl)c1,IC50,SARS-CoV-2 [2],1 µM
same,IC50,Caspase-3,50 µM
same,IC50,Procathepsin L,50 µM
same,IC50,Cathepsin B,50 µM
same,IC50,Cathepsin F,50 µM
same,Ratio,SARS-CoV-2 [5],2.8
same,CC50 at 26 h,[3],> 100 µM
same,IC50,Cathepsin K,50 µM
same,IC50,[4],0.00044 µM
O=C(NCc1cccs1)C1CN(C(=O)c2cc(=O)[nH]c(=O)[nH]2)CCN1c1ccc(Cl)c(Cl)c1 (racemic),IC50,[4],0.00061 µM
O=C(NCc1ccco1)[C@@H]1CN(C(=O)c2cc(=O)[nH]c(=O)[nH]2)CCN1c1ccc(Cl)c(Cl)c1,IC50,[1],1 µM
same,IC50,SARS-CoV-2 [2],> 50 µM
same,CC50 at 26 h,[3],> 100 µM
same,IC50,[4],0.00035 µM
O=c1[nH]cc(-c2cc(-c3cc(Cl)cc(OCc4ccccc4Cl)c3)c(=O)n(-c3cccnc3)c2)c(=O)[nH]1,CC50,[6],1.7 µM
Cn1cnc(Cn2c(=O)[nH]/c(=N\c3cc4cn(C)nc4cc3Cl)n(Cc3cc(F)c(F)cc3F)c2=O)n1,IC50,SARS-CoV-2 [2],0.37 µM
same,CC50 at 26 h,[3],> 100 µM
O=C(NCc1ccco1)C1CN(C(=O)c2cc(=O)[nH]c(=O)[nH]2)CCN1Cc1ccc(Cl)cc1Cl (stereo unspecified),IC50,[4],0.00059 µM
O=C(NCc1ccco1)C1CN(C(=O)c2cc(=O)[nH]c(=O)[nH]2)CCN1c1ccc(Cl)c(Cl)c1 (racemic),IC50,[4],0.00079 µM
O=C(NCc1ccco1)[C@H]1CN(C(=O)c2cc(=O)[nH]c(=O)[nH]2)CCN1c1ccc(Cl)c(Cl)c1,IC50,[4],0.00298 µM
CC(C)C[C@H](NC(=O)OCc1ccccc1)C(=O)N[C@@H](C[C@@H]1CCNC1=O)C(O)S(=O)(=O)O (stereo partly specified),IC50,SARS-CoV-2 [2],0.2 µM
same,IC50,Cathepsin F,0.074 µM
CCC(CC)COC(=O)[C@H](C)N[P@](=O)(OC[C@H]1O[C@@](C#N)(c2ccc3c(N)ncnn23)[C@H](O)[C@@H]1O)Oc1ccccc1,IC50,SARS-CoV-2 [2],2.8 µM
O=C(NCc1cccs1)[C@@H]1CN(C(=O)c2cccnc2)CCN1c1ccc(Cl)c(Cl)c1,Cmax,[7],74.6 ng/mL
same,solubility kinetic,[8],4.1 µg/mL
same,Tmax,[9],4.8 min
same,AUC(0-t) at 24 h,[10],627 ng·h/mL
same,MRT inf,[11],147 min
same,IC50,[1],4.61 µM
same,C0 at 24 h,[12],1760 ng/mL
same,MRT inf,[13],24 min
same,AUC,[14],230 ng·h/mL
same,IC50,SARS-CoV-2 [2],1.1 µM
same,IC50,Caspase-3,50 µM
same,IC50,Procathepsin L,50 µM
same,half-life,[15],21.6 min
same,IC50,Cathepsin B,50 µM
same,IC50,Cathepsin F,50 µM
same,clearance,[16],52.3 mL/min/kg
same,CC50 at 26 h,[3],> 100 µM
same,CLint scaled at 1 µM,[17],994 mL/min/kg
same,F,[18],72%
same,AUC(0-t) at 24 h,[19],235 ng·h/mL
same,Cmax,[20],1310 ng/mL
same,IC50,Cathepsin K,50 µM
same,Tmax,[21],30 min
same,half-life,[22],104 min
same,AUC,[23],637 ng·h/mL
same,IC50,[4],0.0004 µM
